{"data": "Results from different studies", "FGFR2": "Fibroblast growth factor receptor 2 (FGFR2, Homo sapiens, UniProt P21802)", "note": "Protocols differ between the studies behind these lines."}
{"Structure (SMILES)": "O=C(NCCCC1CCCCC1)c1ccc(CNC(=O)c2cnn(-c3ccccc3)c2C(F)(F)F)cc1", "target": "FGFR2", "test": "cell-free assay, competition with immobilised ligand", "setting": "0.1 µM", "endpoint": "remaining binding", "result": "100%"}
{"Structure (SMILES)": "CCN(CC)CCNC(=O)c1c(C)[nH]c(/C=C2\\C(=O)Nc3ccc(F)cc32)c1C", "target": "FGFR2", "test": "enzyme activity, inhibitor", "setting": "0.3 µM", "endpoint": "inhibition", "result": "36%"}
{"Structure (SMILES)": "CO[C@@H](C)c1c(Nc2ccc([C@H](N(C)C(=O)C3CCS(=O)(=O)CC3)C(F)(F)F)cc2)cnc2cc(Cl)nn12", "target": "FGFR2", "test": "cell-free assay, competition with immobilised ligand", "setting": "1 µM", "endpoint": "remaining binding", "result": "91%"}
{"Structure (SMILES)": "CC/C(=N\\NC(=O)NCc1cccc(O)c1)c1ccc(O)c(C)c1O", "target": "Fibroblast growth factor receptor 2 (FGFR2, Homo sapiens, UniProt P21802, V564I)", "test": "enzyme activity, inhibitor", "setting": "0.1 µM", "endpoint": "inhibition", "result": "-2.7%"}
{"Structure (SMILES)": "O=C1NC(=O)c2cc(Nc3ccc(F)cc3)c(Nc3ccc(F)cc3)cc21", "target": "FGFR2", "test": "cell-free assay", "setting": "0.5 µM", "endpoint": "remaining signal", "result": "102%"}
{"Structure (SMILES)": "O=C(Nc1cnn(-c2csc(C(=O)NC3COC3)c2)c1)Nc1ccccc1Cl", "target": "FGFR2", "test": "enzyme activity, inhibitor", "setting": "5 µM", "endpoint": "remaining activity", "result": "95.6%"}
{"Structure (SMILES)": "COc1cc(-c2cn(C3CCc4c(F)cccc4N(CC(F)(F)F)C3=O)nn2)ccc1-n1cnc(C)c1 (centres unmarked)", "target": "FGFR2", "test": "cell-free assay, competition with immobilised ligand", "setting": "1 µM", "endpoint": "remaining binding", "result": "100%"}
{"Structure (SMILES)": "COc1ccc(COc2ccc(Cc3cnc(N)nc3N)cc2OC)cc1", "target": "FGFR2", "test": "cell-free assay", "setting": "0.5 µM", "endpoint": "remaining signal", "result": "102%"}
{"Structure (SMILES)": "Cc1cnc(NC2CCOCC2)nc1-n1cnc(C(=O)NC(CN)c2cc(F)cc(Cl)c2)c1 (centres unmarked)", "target": "Fibroblast growth factor receptor 2 (FGFR2, Homo sapiens, UniProt P21802, N549H)", "test": "enzyme activity, inhibitor, radiometric", "setting": "1 µM", "endpoint": "remaining activity", "result": "99%"}
{"Structure (SMILES)": "CC(C)(C)c1nc(-c2cccc(NS(=O)(=O)c3c(F)cccc3F)c2F)c(-c2ccnc(N)n2)s1", "target": "FGFR2", "test": "enzyme activity, inhibitor, radiometric", "setting": "1 µM", "endpoint": "remaining activity", "result": "92%"}
{"Structure (SMILES)": "Cc1cc(NC(=O)c2cccc3cc(-c4cccc5[nH]nc(N)c45)ccc23)ccc1F", "target": "FGFR2", "test": "enzyme activity, inhibitor", "setting": "0.1 µM", "endpoint": "activity vs control", "result": "98%"}
{"Structure (SMILES)": "COc1cc2c(N3CCN(C(=O)Nc4ccc(OC(C)C)cc4)CC3)ncnc2cc1OCCCN1CCCCC1", "target": "FGFR2", "test": "cell-free assay", "setting": "0.5 µM", "endpoint": "remaining signal", "result": "99.8%"}
{"Structure (SMILES)": "O=c1nc(-c2ccccn2)sc2ccccc12", "target": "FGFR2", "test": "cell-free assay, competition with immobilised ligand", "setting": "1 µM", "endpoint": "remaining binding", "result": "100%"}
{"Structure (SMILES)": "Cc1ccc(C(=O)NCc2ccsc2)cc1C#Cc1cn(C(C)C)c2ncnc(N)c12", "target": "FGFR2", "test": "enzyme activity, inhibitor", "setting": "1 µM", "endpoint": "activity vs control", "result": "55%"}
{"Structure (SMILES)": "C[C@H](c1ccnc(Nc2nc3ccc(-c4cc(N(C)C)ncn4)cc3[nH]2)c1)N1CCN(C(=O)CC(F)(F)F)CC1", "target": "FGFR2", "test": "cell-free assay, competition with immobilised ligand", "setting": "0.1 µM", "endpoint": "remaining binding", "result": "100%"}
{"Structure (SMILES)": "CN(C)C1CCN(CC#Cc2nn(C3CCCC3)c3nc(NCc4ccccc4)ncc23)C1 (centres unmarked)", "target": "FGFR2", "test": "enzyme activity, inhibitor, FRET", "setting": "0.1 µM", "endpoint": "inhibition", "result": "0%"}
{"Structure (SMILES)": "Cc1ccc(Nc2nccc(N(C)c3ccc4c(C)n(C)nc4c3)n2)cc1S(N)(=O)=O", "target": "FGFR2", "test": "enzyme activity, inhibitor", "setting": "10 µM", "endpoint": "inhibition", "result": "99%"}
{"Structure (SMILES)": "Cc1noc([C@H]2C[C@@H](c3ccc(C(F)(F)F)cc3)CN(C(=O)N3CCS(=O)(=O)C3)C2)n1", "target": "FGFR2", "test": "cell-free assay, competition with immobilised ligand", "setting": "1 µM", "endpoint": "remaining binding", "result": "85%"}
{"Structure (SMILES)": "COc1cc2c(Nc3ccc(Br)cc3F)ncnc2cc1OCC1CCN(C)CC1", "target": "FGFR2", "test": "cell-free assay", "setting": "0.5 µM", "endpoint": "remaining signal", "result": "38.4%"}
{"Structure (SMILES)": "CC(C)(O)[C@H]1CC[C@H](Nc2ccc3ncc(-c4cccc(C(F)(F)F)c4)n3n2)CC1", "target": "FGFR2", "test": "enzyme activity, inhibitor", "setting": "1 µM", "endpoint": "remaining activity", "result": "98.3%"}
{"Structure (SMILES)": "C[C@@]1(Cc2ccc(C#N)cc2)C(=O)N(c2cc(Cl)cc(Cl)c2)c2ncc(C(=O)NC3(c4nc(C5CCC5)no4)CC3)n21", "target": "FGFR2", "test": "cell-free assay, competition with immobilised ligand", "setting": "1 µM", "endpoint": "remaining binding", "result": "100%"}
{"Structure (SMILES)": "Cc1ccc(NC(=O)c2ccc(C)c(C(F)(F)F)c2)cc1C#Cc1nn(C2CCC(O)CC2)c2ncnc(N)c12 (centres unmarked)", "target": "FGFR2", "test": "cell-free assay", "setting": "10 µM", "endpoint": "remaining signal", "result": "0%"}
{"Structure (SMILES)": "CNc1cccc2cc(C(=O)Nc3ccc(C(=O)O)cc3)c(=O)[nH]c12", "target": "FGFR2", "test": "enzyme activity, inhibitor", "setting": "10 µM", "endpoint": "inhibition", "result": "-1%"}
{"Structure (SMILES)": "CNCc1ccccc1-c1csc([C@H](C)Nc2nc(C)nc3cc(OC)c(OC)cc23)c1", "target": "FGFR2", "test": "cell-free assay, competition with immobilised ligand", "setting": "1 µM", "endpoint": "remaining binding", "result": "94%"}
{"Structure (SMILES)": "CNC(=O)c1cc(Oc2ccc(NC(=O)Nc3ccc(Cl)c(C(F)(F)F)c3)cc2)ccn1", "target": "FGFR2", "test": "enzyme activity, inhibitor", "setting": "0.3 µM", "endpoint": "inhibition", "result": "66%"}
{"Structure (SMILES)": "CCCOc1ccc(OC)c(F)c1C(=O)c1ccc(C(=O)N[C@@H]2CNC[C@H]2NC(=O)c2ccc3[nH]ncc3c2)cc1", "target": "FGFR2", "test": "enzyme activity, inhibitor", "setting": "10 µM", "endpoint": "remaining activity", "result": "70%"}
